Measurements as given in ChEMBL document CHEMBL3232996, “Synthesis and biological evaluation of novel (123)I-labeled 4-(4-iodophenyl)butanoyl-L-prolyl-(2S)-pyrrolidines for imaging prolyl oligopeptidase in vivo” (Eur J Med Chem, 2014).

What was measured:
[1] = Biodistribution in brain of iv dosed C57BL/6JRccHsd mouse LPS-induced acute neuroinflammation model dosed 24 hrs after LPS challenge and measured at 80 mins post dose; assay type: ADME, organism-based
Outline: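 Male mice under isoflurane got a stereotaxic LPS injection (E. coli 055:B5) into the left striatum, with buprenorphine 0.1 mg/kg s.c. for post-operative pain. The right hemisphere served as intact control. Tracer was given i.v. 24 h later. Left and right hemisphere and whole-brain radioactivity were measured 80 min post injection as %ID/g or %ID, n = 3.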

[2] = Plasma protein binding in iv dosed C57Bl/6JRccHsd mouse measured at 20 mins; assay type: ADME, organism-based; details: read-out: PPB (converted)
Outline: (§1)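 Male mice given 3.6 MBq tracer i.v. via lateral tail vein; blocking groups got POP inhibitor i.p. (50 µmol/kg, 10 mL/kg, 1% DMSO in 0.9% NaCl) 10 min before. Heparinized cardiac blood on ice, gamma-counted, spun 5 min at 2000 g; plasma counted, precipitated with 1.5 volumes acetonitrile, respun; cell-bound, protein-bound and free fractions expressed as % of blood activity; n = 3.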

Liver = test: Biodistribution in C57Bl/6JRccHsd mouse liver at 2.86 +/- 1.26 MBq, iv measured at 80 mins by SPECT analysis; assay type: ADME, organism-based; details: in vivo
Outline: (§2)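 Organs excised at 5, 20, 40, 80 or 160 min and radioactivity gamma-counted as %ID/g (brain also as %ID). Blocking groups received KYP-2047 (50 µmol/kg, 10 mL/kg, 1% DMSO in 0.9% NaCl) i.p. 10 min before tracer. Mean ± SD, n = 2–4 per time point. Blocking compared by two-tailed Student's t test.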

[3] = Drug uptake in iv dosed C57Bl/6JRccHsd mouse blood cells measured at 20 mins post dose pretreated with 50 umol/kg, ip prolyl oligopeptidase inhibitor KYP-2047 10 mins before compound dosing by SPECT analysis; assay type: ADME, organism-based; details: in vivo
Outline: (§3)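 Mice got tracer i.v., some after i.p. KYP-2047 (50 µmol/kg) 10 min before. Cardiac blood was collected at 20, 40, 80 or 160 min and spun 5 min at 2000 g into cells and plasma. Plasma was precipitated with acetonitrile and pellet and supernatant were gamma-counted. Activity in cells, protein-bound and free plasma is given as % of total blood activity, n = 3.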

[4] = Biodistribution in C57Bl/6JRccHsd mouse urine at 2.86 +/- 1.26 MBq, iv measured at 80 mins by SPECT analysis; assay type: ADME, organism-based; details: in vivo; outline: as §2
[5] = Fraction unbound in iv dosed C57Bl/6JRccHsd mouse plasma measured at 20 mins post dose pretreated with 50 umol/kg, ip prolyl oligopeptidase inhibitor KYP-2047 10 mins before compound dosing by SPECT analysis; assay type: ADME, organism-based; outline: as §1
Mus musculus [6] = test: Biodistribution in C57Bl/6JRccHsd mouse tongue at 2.86 +/- 1.26 MBq, iv measured at 80 mins by SPECT analysis; assay type: ADME, organism-based; details: in vivo; outline: as §2
Blood [7] = test: Biodistribution in C57Bl/6JRccHsd mouse blood at 2.86 +/- 1.26 MBq, iv measured at 160 mins post dose pretreated with 50 umol/kg, ip prolyl oligopeptidase inhibitor KYP-2047 10 mins before compound dosing by SPECT analysis; assay type: ADME, organism-based; details: in vivo; outline: as §2
Thyroid gland [8] = test: Biodistribution in C57Bl/6JRccHsd mouse thyroid at 2.86 +/- 1.26 MBq, iv measured at 160 mins by SPECT analysis; assay type: ADME, organism-based; details: in vivo; outline: as §2
Mus musculus [9] = test: Biodistribution in C57Bl/6JRccHsd mouse salivary gland at 2.86 +/- 1.26 MBq, iv measured at 80 mins post dose pretreated with 50 umol/kg, ip prolyl oligopeptidase inhibitor KYP-2047 10 mins before compound dosing by SPECT analysis; assay type: ADME, organism-based; details: in vivo; outline: as §2
Brain [10] = test: Biodistribution in C57Bl/6JRccHsd mouse brain at 2.86 +/- 1.26 MBq, iv measured at 80 mins by SPECT analysis; assay type: ADME, organism-based; details: in vivo; outline: as §2
[11] = Drug uptake in iv dosed C57Bl/6JRccHsd mouse blood cells measured at 160 mins; assay type: ADME, organism-based; details: in vivo; outline: as §3
Brain [12] = test: Biodistribution in C57Bl/6JRccHsd mouse brain at 2.86 +/- 1.26 MBq, iv measured at 40 mins by SPECT analysis; assay type: ADME, organism-based; details: in vivo; outline: as §2
[13] = Drug uptake in iv dosed C57Bl/6JRccHsd mouse blood cells measured at 160 mins post dose pretreated with 50 umol/kg, ip prolyl oligopeptidase inhibitor KYP-2047 10 mins before compound dosing by SPECT analysis; assay type: ADME, organism-based; details: in vivo; outline: as §3
[14] = Fraction unbound in iv dosed C57Bl/6JRccHsd mouse plasma measured at 20 mins; assay type: ADME, organism-based; outline: as §3
Blood [15] = test: Biodistribution in C57Bl/6JRccHsd mouse blood at 2.86 +/- 1.26 MBq, iv measured at 160 mins by SPECT analysis; assay type: ADME, organism-based; details: in vivo; outline: as §2
Muscle tissue = test: Biodistribution in C57Bl/6JRccHsd mouse muscle at 2.86 +/- 1.26 MBq, iv measured at 80 mins by SPECT analysis; assay type: ADME, organism-based; details: in vivo; outline: as §2
Plasma = test: Stability in human plasma at 2.5 MBq/ml up to 120 mins by HPLC analysis; assay type: ADME, cell-free; details: 2 h
Blood [16] = test: Biodistribution in C57Bl/6JRccHsd mouse blood at 2.86 +/- 1.26 MBq, iv measured at 40 mins post dose pretreated with 50 umol/kg, ip prolyl oligopeptidase inhibitor KYP-2047 10 mins before compound dosing by SPECT analysis; assay type: ADME, organism-based; details: in vivo; outline: as §2
Heart = test: Biodistribution in C57Bl/6JRccHsd mouse heart at 2.86 +/- 1.26 MBq, iv measured at 80 mins post dose pretreated with 50 umol/kg, ip prolyl oligopeptidase inhibitor KYP-2047 10 mins before compound dosing by SPECT analysis; assay type: ADME, organism-based; details: in vivo; outline: as §2
Thyroid gland [17] = test: Biodistribution in C57Bl/6JRccHsd mouse thyroid at 2.86 +/- 1.26 MBq, iv measured at 5 mins by SPECT analysis; assay type: ADME, organism-based; details: in vivo; outline: as §2
Mus musculus [18] = test: Biodistribution in gastrocnemius muscle of iv dosed C57BL/6JRccHsd mouse turpentine-induced acute localized inflammation model after 20 mins to 24 hrs by SPEC-CT analysis (reference value: 2.0 +/- 0.6 %ID/g); assay type: ADME, organism-based; details: in vivo
[19] = Drug uptake in iv dosed C57Bl/6JRccHsd mouse blood cells measured at 40 mins; assay type: ADME, organism-based; details: in vivo; outline: as §3
Blood [20] = test: Biodistribution in C57Bl/6JRccHsd mouse blood at 2.86 +/- 1.26 MBq, iv measured at 80 mins post dose pretreated with 50 umol/kg, ip prolyl oligopeptidase inhibitor KYP-2047 10 mins before compound dosing by SPECT analysis; assay type: ADME, organism-based; details: in vivo; outline: as §2
Spleen = test: Biodistribution in C57Bl/6JRccHsd mouse spleen at 2.86 +/- 1.26 MBq, iv measured at 80 mins post dose pretreated with 50 umol/kg, ip prolyl oligopeptidase inhibitor KYP-2047 10 mins before compound dosing by SPECT analysis; assay type: ADME, organism-based; details: in vivo; outline: as §2
Lung [21] = test: Biodistribution in C57Bl/6JRccHsd mouse lung at 2.86 +/- 1.26 MBq, iv measured at 80 mins by SPECT analysis; assay type: ADME, organism-based; details: in vivo; outline: as §2
Lung [22] = test: Biodistribution in C57Bl/6JRccHsd mouse lung at 2.86 +/- 1.26 MBq, iv measured at 80 mins post dose pretreated with 50 umol/kg, ip prolyl oligopeptidase inhibitor KYP-2047 10 mins before compound dosing by SPECT analysis; assay type: ADME, organism-based; details: in vivo; outline: as §2

N#C[C@@H]1CCCN1C(=O)[C@@H]1CCCN1C(=O)CCCc1ccc([123I])cc1
tissue uptake at 80 min [1]: 0.6 %ID
fraction unbound at 20 min [2]: 0.98
Drug uptake (Liver): 20.1 % ID/g
Drug uptake [3]: 53%
Drug uptake [4]: 2.23 % ID/g
fraction unbound at 20 min [5]: 0.47
Drug uptake (Mus musculus [6]): 4.43 % ID/g
Drug uptake (Blood [7]): 1 % ID/g
Drug uptake (Thyroid gland [8]): 9.4 % ID/g
Drug uptake (Mus musculus [9]): 1.52 % ID/g
Drug uptake (Brain [10]): 0.62 % ID/g
Drug uptake [11]: 73%
Drug uptake (Brain [12]): 0.76 %ID
Drug uptake [13]: 42%
fraction unbound at 20 min [14]: 0.03
Drug uptake (Blood [15]): 2.1 % ID/g
Drug uptake (Muscle tissue): 2.15 % ID/g
Stability (Plasma): Stable
Drug uptake (Blood [16]): 4 % ID/g
Drug uptake (Heart): 1.34 % ID/g
Drug uptake (Thyroid gland [17]): 52 % ID/g
Drug uptake (Mus musculus [18]): 0.8 % ID/g
Drug uptake [19]: 90%
Drug uptake (Blood [20]): 2.69 % ID/g
Drug uptake (Spleen): 0.92 % ID/g
Drug uptake (Lung [21]): 14.67 % ID/g
Drug uptake (Lung [22]): 1.54 % ID/g
